Data from ChEMBL document CHEMBL1255290, “Characterization of a novel human immunodeficiency virus type 1 protease inhibitor, A-790742” (Antimicrob Agents Chemother, 2008).

How the values were obtained:
[1] = tested on: Human immunodeficiency virus 1; test: Antiviral activity against wild-type HIV1 pNL4-3 infected in human MT4 cells assessed as reduction in viral cytopathogenicity treated 1 hr post infection measured 5 days post infection in absence of human serum by MTT assay; assay type: functional, organism-based; details: Human immunodeficiency virus 1, pNL4-3, MT4
How it was run: (§1)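 For the assay, 10⁶ MT-4 cells were infected at MOI 0.003, washed after 1 h, and plated at 10⁴ cells/well with eight serial compound dilutions in triplicate (0.5% DMSO final). MTT cytopathic read-out at day 5; EC50 from dose-response fitting.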

[2] = tested on: Human immunodeficiency virus 1; test: Antiviral activity against HIV1 clone4 infected in HEK293 cells harboring A-790742-selected protease L33F, A71V, G73S, V77I, V82L, and I84V mutation assessed as reduction in viral replication by luciferase reporter gene assay relative to wild type HIV1 pNL4-3; assay type: functional
How it was run: (§2)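 Single-cycle assay: HEK-293 cells were cotransfected with luciferase-reporter HIV-1 protease clones plus a VSV-G expression vector. After 4 h, cells were replated at 2 × 10⁴/well over serial inhibitor dilutions in triplicate. Pseudovirus collected at 48 h infected fresh HEK-293 (10⁴/well). Luciferase read 48 h later gave % inhibition versus untreated and EC50. Fold change against WT pNL4-3-Luc (clones 1-4) or RF-Luc (clone 5) is the mean of three experiments.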

[3] = tested on: Human immunodeficiency virus 1; test: Antiviral activity against wild-type HIV1 pNL4-3 infected in human MT4 cells assessed as reduction in viral cytopathogenicity treated 1 hr post infection measured 5 days post infection in presence of 50% human serum by MTT assay; assay type: functional, organism-based; details: Human immunodeficiency virus 1, pNL4-3, MT4
[4] = tested on: Human immunodeficiency virus 1; test: Antiviral activity against wild-type HIV1 RF infected in human MT4 cells assessed as reduction in viral cytopathogenicity treated 1 hr post infection measured 5 days post infection in absence of human serum by MTT assay; assay type: functional, organism-based; details: Human immunodeficiency virus 1, RF; how it was run: as §1
[5] = tested on: Human immunodeficiency virus 1; test: (§3) Antiviral activity against HIV1 A17 infected in human MT4 cells harboring protease L10F, V32I, M46I, I47V, Q58E, and I84V mutation derived from viral passages with Lopinavir assessed as reduction in viral cytopathogenicity treated 1 hr post infection measured 5 days post infection by MTT assay; assay type: functional, organism-based; details: Human immunodeficiency virus 1, A17, MT4; how it was run: as §1
[6] = tested on: Human immunodeficiency virus 1; test: (§4) Antiviral activity against HIV1 P15 infected in human MT4 cells derived from viral passages with A-790742 harboring protease L33L/F, K45I, V82L, and I84V mutation assessed as reduction in viral cytopathogenicity treated 1 hr post infection measured 5 days post infection by MTT assay relative to wild type HIV1 pNL4-3; assay type: functional; how it was run: as §1
[7] = tested on: Human immunodeficiency virus 1; test: Antiviral activity against HIV1 clone2 infected in HEK293 cells harboring A-790742-selected protease V82L mutation assessed as reduction in viral replication by luciferase reporter gene assay relative to wild type HIV1 pNL4-3; assay type: functional; how it was run: as §2
[8] = tested on: Human immunodeficiency virus 1; test: as §4, with “P13” for “P15”, “M46I, L63P, A71V,” for “L33L/F, K45I, V82L,”, “V82G” for “I84V”, “RF” for “pNL4-3”; assay type: functional; how it was run: as §1
[9] = tested on: Human immunodeficiency virus 1; test: Antiviral activity against HIV1 clone3 infected in HEK293 cells harboring A-790742-selected protease L33F, K45I, V82L, and I84V mutation assessed as reduction in viral replication by luciferase reporter gene assay relative to wild type HIV1 pNL4-3; assay type: functional; how it was run: as §2
[10] = tested on: Human immunodeficiency virus 1; test: Antiviral activity against HIV1 clone1 infected in HEK293 cells harboring A-790742-selected protease I84V mutation assessed as reduction in viral replication by luciferase reporter gene assay relative to wild type HIV1 pNL4-3; assay type: functional; how it was run: as §2
[11] = tested on: Human immunodeficiency virus 1; test: as §4, with “P9” for “P15”, “V82V/L” for “L33L/F, K45I, V82L,”; assay type: functional; how it was run: as §1
[12] = tested on: Human immunodeficiency virus 1; test: Antiviral activity against HIV1 clone5 infected in HEK293 cells harboring A-790742-selected protease L63P, A71V, and V82G mutation assessed as reduction in viral replication by luciferase reporter gene assay relative to wild type HIV1 RF; assay type: functional; how it was run: as §2
[13] = tested on: Human immunodeficiency virus 1; test: as §4, with “P21” for “P15”, “L23I, L33F,” for “L33L/F,”, “K45I, A71A/V, V77I,” for “K45I,”; assay type: functional; how it was run: as §1
[14] = tested on: Human immunodeficiency virus 1; test: as §3, with “P25” for “A17”, “L10F, G16E,” for “L10F,”, “I47A, H69Y, I84V,” for “I47V, Q58E,”, “T91S” for “I84V”; assay type: functional, organism-based; details: Human immunodeficiency virus 1, P25, MT4; how it was run: as §1

SMILES: CCC[C@@]1(CCc2ccccc2)CC(O)=C([C@H](CC)c2cccc(NS(=O)(=O)c3ccc(C(F)(F)F)cn3)c2)C(=O)O1
- EC50 [1]: 184 nM
- Ratio EC50 [2]: 6
- EC50 [3]: 7840 nM
- EC50 [4]: 204 nM
- EC50 [5]: 360 nM

SMILES: Cc1c(O)cccc1C(=O)N[C@@H](CSc1ccccc1)[C@H](O)CN1C[C@H]2CCCC[C@H]2C[C@H]1C(=O)NC(C)(C)C
- Ratio EC50 [6]: 6
- Ratio EC50 [7]: 1
- Ratio EC50 [8]: 67
- Ratio EC50 [2]: 2
- Ratio EC50 [9]: 3
- Ratio EC50 [10]: 1
- Ratio EC50 [11]: 5
- Ratio EC50 [12]: 203
- Ratio EC50 [13]: >93

SMILES: CC(C)c1nc(CN(C)C(=O)N[C@H](C(=O)N[C@@H](Cc2ccccc2)C[C@H](O)[C@H](Cc2ccccc2)NC(=O)OCc2cncs2)C(C)C)cs1 [RITONAVIR]
- Ratio EC50 [6]: 29
- Ratio EC50 [7]: 7
- Ratio EC50 [8]: 79
- Ratio EC50 [2]: 14
- Ratio EC50 [9]: 79
- Ratio EC50 [10]: 3
- Ratio EC50 [11]: 26.7
- Ratio EC50 [12]: 1386
- Ratio EC50 [13]: >141

SMILES: Cc1cccc(C)c1OCC(=O)N[C@@H](Cc1ccccc1)[C@@H](O)C[C@H](Cc1ccccc1)NC(=O)[C@H](C(C)C)N1CCCNC1=O [LOPINAVIR]
- EC50 [14]: > 10000 nM

SMILES: CC(C)(C)NC(=O)[C@@H]1C[C@@H]2CCCC[C@@H]2CN1C[C@@H](O)[C@H](Cc1ccccc1)NC(=O)[C@H](CC(N)=O)NC(=O)c1ccc2ccccc2n1
- Ratio EC50 [6]: 4
- Ratio EC50 [7]: 1
- Ratio EC50 [8]: 21
- Ratio EC50 [2]: 1
- Ratio EC50 [9]: 0.4
- Ratio EC50 [10]: 1
- Ratio EC50 [11]: 3
- Ratio EC50 [12]: 28
- Ratio EC50 [13]: 5
